The test system of experiment [1] is Candida albicans. The experiment is described as follows: Minimum inhibitory concentration was determined against Candida albicans 3153A strain. The format is functional.
Experiment [2] has as its system Candida albicans. The experiment in a line: Minimum fungicidal concentration was determined against Candida albicans 3153A strain. The class given is functional. Summed up: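 Fungicidal endpoint: lowest drug concentration whose subcultures were negative or grew fewer than three colonies.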
Experiment [3] has as its system Mus musculus. The experiment is described as follows: The number of survivors/total infected at day 14 was determined after (ip) administration of 2 mg/kg in Candida albicans infected mice; 4/10. The class given is functional.
The subject of experiment [4] is Mus musculus. The experiment in a line: The number of survivors/total infected at day 14 was determined after (ip) administration of 2 mg/kg in Candida albicans infected mice; 6/10. The class given is functional.
Experiment [5] deals with Mus musculus. The experiment in a line: The number of survivors/total infected at day 14 was determined after (ip) administration of 1 mg/kg in Candida albicans infected mice; 10/10.
[6] abbreviates: Candida albicans, read-out: MIC.
[7] abbreviates: Candida albicans, read-out: MFC.

Converted amounts (≈) assume the structure as drawn.

In the case of `OC(Cn1cncn1)(Cn1cncn1)c1ccc(F)cc1F` [FLUCONAZOLE], the MIC in the experiment on Candida albicans [1] and with Candida albicans [1] (setting [6]) was 0.8 µg/mL (≈ 2.61 µM) in each case.
Take `CC(C)CCC[C@@H](C)C1CCN[C@@]2(C)C3=C(CC[C@]12C)[C@@]1(C)CC[C@H](O)CC1CC3` (stereo partly drawn): the MFC with Candida albicans [2] and with Candida albicans [2] (setting [7]) was 6.3 µg/mL (≈ 15.2 µM) each time. The MIC against Candida albicans [1] and with Candida albicans [1] (setting [6]) was 3.1 µg/mL (≈ 7.46 µM) throughout. In the experiment on Mus musculus [3], this compound showed a No. of survivors of 4.
As for `CC(C)CCC[C@@H](C)C1CCN[C@@]2(C)C3=CCC4C[C@@H](O)CC[C@]4(C)C3CC[C@]12C` (stereo partly drawn), the MFC in the experiment with Candida albicans [2] and in the experiment on Candida albicans [2] (setting [7]) was 6.3 µg/mL (≈ 15.2 µM) in each case. In the experiment with Mus musculus [4], the No. of survivors turned out to be 6. Also, the MIC in the experiment on Candida albicans [1] and in the experiment with Candida albicans [1] (setting [6]) was 1.6 µg/mL (≈ 3.85 µM) each time.
For the compound `CC(C)CCC[C@@H](C)C1CCN[C@@]2(C)C3=CCC4C(C)(C)[C@@H](O)CC[C@]4(C)C3CC[C@]12C` (stereo partly drawn), the MFC in the experiment with Candida albicans [2] and in the experiment with Candida albicans [2] (setting [7]) was 3.1 µg/mL (≈ 6.99 µM) in each case. In addition, the MIC against Candida albicans [1] and with Candida albicans [1] (setting [6]) was 1.6 µg/mL (≈ 3.61 µM) each time.
In the case of `CC(C)[C@@H](C)/C=C/[C@@H](C)C1CCN[C@@]2(C)C3=CCC4C(C)(C)[C@@H](O)CC[C@]4(C)C3CC[C@]12C` (stereo partly drawn), the MFC with Candida albicans [2] and in the experiment with Candida albicans [2] (setting [7]) was 6.3 µg/mL (≈ 13.8 µM) throughout. Moreover, the MIC with Candida albicans [1] and in the experiment with Candida albicans [1] (setting [6]) was 1.6 µg/mL (≈ 3.51 µM) each time.
Consider `CC(C)CCC[C@@H](C)C1CC(=O)N[C@@]2(C)C3=CCC4C[C@@H](O)CC[C@]4(C)C3CC[C@]12C` (stereo partly drawn), for which, in the experiment on Candida albicans [1] (setting [6]), the MIC is above 100 µg/mL.
For `CC(C)[C@@H](C)/C=C/[C@@H](C)C1CCN[C@@]2(C)C3=CCC4C[C@@H](O)CC[C@]4(C)C3CC[C@]12C` (stereo partly drawn), the MFC in the experiment with Candida albicans [2] and in the experiment with Candida albicans [2] (setting [7]) was 6.3 µg/mL (≈ 14.7 µM) in each case. Also, the MIC against Candida albicans [1] and in the experiment on Candida albicans [1] (setting [6]) was 0.8 µg/mL (≈ 1.87 µM) throughout.
With `C[C@@H]1[C@H](O)[C@@H](C)/C=C/C=C/C=C/C=C/C=C/C=C/C=C/[C@H](O[C@@H]2O[C@H](C)[C@@H](O)[C@H](N)[C@@H]2O)C[C@@H]2O[C@](O)(C[C@@H](O)C[C@@H](O)[C@H](O)CC[C@@H](O)C[C@@H](O)CC(=O)O[C@H]1C)C[C@H](O)[C@H]2C(=O)O` [AMPHOTERICIN B], the MIC against Candida albicans [1] and with Candida albicans [1] (setting [6]) was 0.16 µg/mL (≈ 0.173 µM) throughout. The No. of survivors in the experiment on Mus musculus [5] is listed as 10.

Broadly, the MIC is the smallest concentration in the dilution series that meets the test's criterion for growth inhibition. In general, MFC refers to the lowest tested concentration that kills the fungus rather than only halting it.
